Holding throughout (type): binding
The target of test [1] is T1, P450cam (cytochrome P450cam), WT (Pseudomonas putida, UniProt P00183, C335A).
T1 sequence (P00183 2-415 C335A): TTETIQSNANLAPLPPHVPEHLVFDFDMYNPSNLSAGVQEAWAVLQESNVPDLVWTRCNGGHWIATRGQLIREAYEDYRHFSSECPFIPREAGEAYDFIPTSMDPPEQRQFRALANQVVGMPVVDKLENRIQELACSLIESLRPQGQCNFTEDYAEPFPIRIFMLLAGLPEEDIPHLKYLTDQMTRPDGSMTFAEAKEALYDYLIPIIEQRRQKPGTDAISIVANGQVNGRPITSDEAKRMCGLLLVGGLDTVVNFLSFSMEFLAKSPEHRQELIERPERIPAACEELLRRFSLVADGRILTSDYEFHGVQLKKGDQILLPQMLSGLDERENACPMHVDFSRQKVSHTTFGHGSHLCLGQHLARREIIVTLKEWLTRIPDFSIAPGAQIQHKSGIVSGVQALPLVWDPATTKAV
Description: constant-volume visible difference spectrophotometric titration. Put shortly: (§1)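 Substrate-bound protein solution was exchanged into substrate-free solution at the same protein concentration, and visible difference spectra were recorded. KD was obtained by fitting to a single-site binding model. This method applied to the camphor-analogue test compounds.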

Test [2] addresses T2, P450cam (cytochrome P450cam), WT (Pseudomonas putida, UniProt P00183, C335A/Y97F).
T2 sequence (P00183 2-415 Y97F/C335A): T1 sequence (P00183 2-415 C335A)
The test is described as above. Put shortly: as §1

In test [3] the target is T2, P450cam (cytochrome P450cam), WT. As to the kind of experiment: visible spectrophotometric titration.
For test [4], the target named is T1, P450cam (cytochrome P450cam), WT. As to the kind of experiment: visible spectrophotometric titration.

The structures appear in SMILES notation.

As to `CC1(C)C2CCC1(C)C(O)C2` (racemic) [isoborneol], the dissociation constant Kd is 10.9 ± 3.4 µM in test [1] and 1.2 ± 0.3 µM in test [2].

On to `CC1(C)[C@@H]2CC[C@@]1(C)C(=O)C2` [d-camphor], for which the Kd is 3.5 ± 0.6 µM in test [3] and 1.8 ± 0.8 µM in test [4].

For `CC12CCC(CC1)C2(C)C` [camphane], the Kd in test [1] came out at 18.7 ± 2.5 µM; in test [2], 10.7 ± 3.3 µM.

The record behind these values is article PMC5816979 (Biochemistry, 2017).
